Results from ChEMBL document CHEMBL3864182, “Discovery and Optimization of a Novel Triazole Series of GPR142 Agonists for the Treatment of Type 2 Diabetes” (ACS Med Chem Lett, 2016).
≈ marks a conversion by molar mass, not a printed value. Calls of active or inactive are those of the source. No cut-off for these calls is given here.

Assays:
[1] = target: T1, Probable G-protein coupled receptor 142 (Homo sapiens, UniProt Q7Z601); experiment: Agonist activity at human GPR142 expressed in CHO cells measured for 3 to 5 mins by Fluo-4AM dye-based FLIPR assay; type: cell-based
T1 sequence (Q7Z601 whole entry): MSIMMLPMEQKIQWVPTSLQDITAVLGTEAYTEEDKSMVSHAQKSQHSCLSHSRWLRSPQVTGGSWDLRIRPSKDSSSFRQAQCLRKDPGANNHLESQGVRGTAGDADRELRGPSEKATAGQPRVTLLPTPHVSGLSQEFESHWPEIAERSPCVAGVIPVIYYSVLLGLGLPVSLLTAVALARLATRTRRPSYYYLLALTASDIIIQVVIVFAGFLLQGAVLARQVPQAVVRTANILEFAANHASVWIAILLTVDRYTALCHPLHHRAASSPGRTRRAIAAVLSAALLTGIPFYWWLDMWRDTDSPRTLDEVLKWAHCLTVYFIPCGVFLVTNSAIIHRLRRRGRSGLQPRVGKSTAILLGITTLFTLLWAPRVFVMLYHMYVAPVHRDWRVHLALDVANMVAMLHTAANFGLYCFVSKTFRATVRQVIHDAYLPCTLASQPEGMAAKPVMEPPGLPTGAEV

[2] = target: T2, Probable G-protein coupled receptor 142 (Mus musculus, UniProt Q7TQN9); experiment: Agonist activity at mouse GPR142 expressed in CHO cells measured for 3 to 5 mins by Fluo-4AM dye-based FLIPR assay; type: cell-based
T2 sequence (Q7TQN9 whole entry): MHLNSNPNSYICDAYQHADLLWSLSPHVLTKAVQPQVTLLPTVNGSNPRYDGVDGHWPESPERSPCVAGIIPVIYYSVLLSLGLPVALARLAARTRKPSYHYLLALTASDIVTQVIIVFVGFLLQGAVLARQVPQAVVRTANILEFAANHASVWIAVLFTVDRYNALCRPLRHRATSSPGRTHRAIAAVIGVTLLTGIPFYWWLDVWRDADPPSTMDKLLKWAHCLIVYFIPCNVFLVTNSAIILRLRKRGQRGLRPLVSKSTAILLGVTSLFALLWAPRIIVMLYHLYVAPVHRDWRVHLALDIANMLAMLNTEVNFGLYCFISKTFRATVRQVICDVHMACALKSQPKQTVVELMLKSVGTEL

[3] = target: T1, Probable G-protein coupled receptor 142; experiment: Agonist activity at human GPR142 expressed in CHO cells measured after 30 to 60 mins by IP-One assay; type: cell-based
[4] = target: T2, Probable G-protein coupled receptor 142; experiment: Agonist activity at mouse GPR142 expressed in CHO cells measured after 30 to 60 mins by IP-One assay; type: cell-based
[5] = Metabolic stability in human liver microsomes assessed as compound remaining at 1 uM measured after 30 mins; type: ADME; conditions: read-out: Stability
[6] = Metabolic stability in rat liver microsomes assessed as compound remaining at 1 uM measured after 30 mins; type: ADME; conditions: read-out: Stability
[7] = Metabolic stability in mouse liver microsomes assessed as compound remaining at 1 uM measured after 30 mins; type: ADME; conditions: read-out: Stability
[8] = Solubility of the compound in PBS at pH 2; type: physicochemical
[9] = Solubility of the compound in PBS at pH 7; type: physicochemical
[10] = Lipophilicity, log D of the compound at pH 7; type: physicochemical; conditions: buffer
Cytochrome P450 2D6 = Cytochrome P450 2D6 (Homo sapiens, UniProt P10635); experiment: Inhibition of CYP2D6 (unknown origin); type: ADME
Cytochrome P450 3A4 = Cytochrome P450 3A4 (Homo sapiens, UniProt P08684); experiment: Inhibition of CYP3A4 (unknown origin); type: ADME
[11] = target: Sodium channel protein type 5 subunit alpha (Homo sapiens, UniProt Q14524); experiment: Inhibition of Nav1.5 (unknown origin)
[12] = target: Voltage-dependent L-type calcium channel subunit alpha-1C (Homo sapiens, UniProt Q13936); experiment: Inhibition of Cav1.2 (unknown origin)
[13] = Apparent permeability in pig LLC-PK1 cells at 5 uM measured after 3 hrs; type: ADME, cell-based, Sus scrofa
[14] = Plasma clearance in Sprague-Dawley rat at 1 mg/kg, iv or 2 mg/kg, po; type: ADME, organism-based
[15] = Unbound clearance in Sprague-Dawley rat plasma at 1 mg/kg, iv or 2 mg/kg, po; type: ADME, organism-based; conditions: in vivo
In short: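 Rat pharmacokinetic study; plasma clearance corrected for plasma protein binding as Clu = Clp/fu, where fu is the unbound fraction in plasma.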

[16] = Half life in Sprague-Dawley rat at 1 mg/kg, iv or 2 mg/kg, po; type: ADME, organism-based; conditions: in vivo
[17] = Oral bioavailability in Sprague-Dawley rat at 2 mg/kg; type: ADME, organism-based; conditions: in vivo
[18] = Fraction unbound in Sprague-Dawley rat plasma at 1 mg/kg, iv or 2 mg/kg, po; type: ADME, organism-based
[19] = target: T3, Probable G-protein coupled receptor 142 (Mus musculus) (UniProt Q7TQN9); experiment: Agonist activity at GPR142 in mouse islets assessed as potentiation of glucose-stimulated insulin secretion at 3 to 10 uM in presence of 16 mM glucose
T3 sequence (whole entry): T2 sequence (Q7TQN9 whole entry)
In short: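 Ex vivo insulin secretion in freshly isolated mouse islets, tested at low (2 mM) and high (16 mM) glucose. GLP-1 was run as a reference in the same experiment. Each treatment was compared with vehicle by 1-way ANOVA.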

Mus musculus [20] = experiment: Antihyperglycemic activity in fasted C57BL/6 mouse assessed as reduction in glucose AUC administered prior to dextrose challenge measured after 90 mins by oral glucose tolerance test; type: functional
Mus musculus [21] = experiment: Antihyperglycemic activity in fasted C57BL/6 mouse assessed as reduction in glucose AUC (0 to 120 mins) at 30 mg/kg, po administered prior to dextrose challenge by oral glucose tolerance test; type: functional; set-up: scale not given: the % may be the effect or the level left
In short: (§1)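 Lean mice given the compound orally (1 to 30 mpk), then orally challenged with 5 g/kg dextrose. Glucose excursion expressed as AUC0–120 min reduction versus vehicle. N = 7 per group; ANOVA with Dunnett's post-test.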

Mus musculus [22] = experiment: Antihyperglycemic activity in fasted C57BL/6 mouse assessed as reduction in glucose AUC (0 to 120 mins) at 3 mg/kg, po administered prior to dextrose challenge by oral glucose tolerance test; type: functional; set-up: scale not given: the % may be the effect or the level left; in short: as §1
Mus musculus [23] = experiment: Antihyperglycemic activity in fasted C57BL/6 mouse assessed as reduction in glucose AUC (0 to 120 mins) at 1 mg/kg, po administered prior to dextrose challenge by oral glucose tolerance test; type: functional; set-up: scale not given: the % may be the effect or the level left; in short: as §1
[24] = Drug level in fasted C57BL/6 mouse plasma at 30 mg/kg, po measured after 2.5 hrs post dose; type: ADME, organism-based
In short: (§2)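 Plasma sampled from the oral glucose tolerance test mice (5 g/kg dextrose challenge) at 2.5 h after oral dosing. Total drug level measured; free level derived using the unbound plasma fraction.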

[25] = Drug level in fasted C57BL/6 mouse plasma at 3 mg/kg, po measured after 2.5 hrs post dose; type: ADME, organism-based; in short: as §2
[26] = Drug level in fasted C57BL/6 mouse plasma at 1 mg/kg, po measured after 2.5 hrs post dose; type: ADME, organism-based; in short: as §2
[27] = Fraction unbound in fasted C57BL/6 mouse plasma at 30 mg/kg, po measured after 2.5 hrs post dose; type: ADME, organism-based; conditions: in vivo

Sequence of Sodium channel protein type 5 subunit alpha (Q14524 whole entry): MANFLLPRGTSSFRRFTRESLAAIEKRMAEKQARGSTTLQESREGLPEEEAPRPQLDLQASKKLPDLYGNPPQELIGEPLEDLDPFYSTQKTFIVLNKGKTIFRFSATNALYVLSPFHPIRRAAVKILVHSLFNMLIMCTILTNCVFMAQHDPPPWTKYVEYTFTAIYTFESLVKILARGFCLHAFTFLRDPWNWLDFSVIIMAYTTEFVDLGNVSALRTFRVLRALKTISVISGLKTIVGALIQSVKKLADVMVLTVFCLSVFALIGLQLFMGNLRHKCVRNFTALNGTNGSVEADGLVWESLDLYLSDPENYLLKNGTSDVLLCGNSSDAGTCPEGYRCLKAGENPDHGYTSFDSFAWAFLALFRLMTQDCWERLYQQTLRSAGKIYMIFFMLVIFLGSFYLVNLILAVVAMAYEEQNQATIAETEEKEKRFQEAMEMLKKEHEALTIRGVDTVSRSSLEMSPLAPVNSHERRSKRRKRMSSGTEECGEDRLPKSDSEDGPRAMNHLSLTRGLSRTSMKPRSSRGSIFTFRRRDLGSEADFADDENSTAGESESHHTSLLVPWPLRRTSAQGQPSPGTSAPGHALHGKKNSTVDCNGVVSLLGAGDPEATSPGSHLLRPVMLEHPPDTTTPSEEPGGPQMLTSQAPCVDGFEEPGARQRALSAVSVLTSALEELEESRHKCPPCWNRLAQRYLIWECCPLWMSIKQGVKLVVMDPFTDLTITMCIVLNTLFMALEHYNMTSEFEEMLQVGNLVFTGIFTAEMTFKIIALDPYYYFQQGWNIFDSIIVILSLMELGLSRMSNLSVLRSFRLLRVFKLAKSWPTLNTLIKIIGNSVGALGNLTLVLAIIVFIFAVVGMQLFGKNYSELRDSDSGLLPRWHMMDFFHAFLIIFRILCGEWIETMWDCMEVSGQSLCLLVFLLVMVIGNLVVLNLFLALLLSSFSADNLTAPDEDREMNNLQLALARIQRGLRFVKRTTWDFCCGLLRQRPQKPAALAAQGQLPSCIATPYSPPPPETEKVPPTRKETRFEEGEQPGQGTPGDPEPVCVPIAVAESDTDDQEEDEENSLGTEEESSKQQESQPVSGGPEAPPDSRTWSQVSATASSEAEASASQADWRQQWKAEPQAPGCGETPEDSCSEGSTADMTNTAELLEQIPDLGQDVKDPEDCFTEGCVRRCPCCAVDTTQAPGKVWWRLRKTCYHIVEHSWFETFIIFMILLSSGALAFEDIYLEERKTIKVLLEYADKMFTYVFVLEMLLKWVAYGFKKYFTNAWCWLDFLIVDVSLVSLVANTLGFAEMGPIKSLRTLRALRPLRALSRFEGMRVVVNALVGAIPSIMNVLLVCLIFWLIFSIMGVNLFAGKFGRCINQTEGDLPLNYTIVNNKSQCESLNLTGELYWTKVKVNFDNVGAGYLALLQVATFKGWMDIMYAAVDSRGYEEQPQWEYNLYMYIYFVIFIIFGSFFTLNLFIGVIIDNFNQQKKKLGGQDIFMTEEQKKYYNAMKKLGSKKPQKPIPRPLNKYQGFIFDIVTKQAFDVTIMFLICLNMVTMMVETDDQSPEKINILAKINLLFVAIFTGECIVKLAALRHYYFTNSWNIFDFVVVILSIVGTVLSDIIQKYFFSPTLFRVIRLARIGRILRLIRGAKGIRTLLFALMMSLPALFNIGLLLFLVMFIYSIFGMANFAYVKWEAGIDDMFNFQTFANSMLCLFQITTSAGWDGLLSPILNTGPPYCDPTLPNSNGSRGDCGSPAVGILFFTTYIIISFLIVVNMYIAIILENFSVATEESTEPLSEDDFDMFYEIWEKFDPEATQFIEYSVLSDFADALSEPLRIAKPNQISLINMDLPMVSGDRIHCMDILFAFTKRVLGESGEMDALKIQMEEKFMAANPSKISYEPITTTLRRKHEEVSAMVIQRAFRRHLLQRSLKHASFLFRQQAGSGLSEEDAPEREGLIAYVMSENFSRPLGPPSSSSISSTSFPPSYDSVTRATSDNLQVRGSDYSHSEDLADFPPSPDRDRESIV
Sequence of Voltage-dependent L-type calcium channel subunit alpha-1C (Q13936 whole entry): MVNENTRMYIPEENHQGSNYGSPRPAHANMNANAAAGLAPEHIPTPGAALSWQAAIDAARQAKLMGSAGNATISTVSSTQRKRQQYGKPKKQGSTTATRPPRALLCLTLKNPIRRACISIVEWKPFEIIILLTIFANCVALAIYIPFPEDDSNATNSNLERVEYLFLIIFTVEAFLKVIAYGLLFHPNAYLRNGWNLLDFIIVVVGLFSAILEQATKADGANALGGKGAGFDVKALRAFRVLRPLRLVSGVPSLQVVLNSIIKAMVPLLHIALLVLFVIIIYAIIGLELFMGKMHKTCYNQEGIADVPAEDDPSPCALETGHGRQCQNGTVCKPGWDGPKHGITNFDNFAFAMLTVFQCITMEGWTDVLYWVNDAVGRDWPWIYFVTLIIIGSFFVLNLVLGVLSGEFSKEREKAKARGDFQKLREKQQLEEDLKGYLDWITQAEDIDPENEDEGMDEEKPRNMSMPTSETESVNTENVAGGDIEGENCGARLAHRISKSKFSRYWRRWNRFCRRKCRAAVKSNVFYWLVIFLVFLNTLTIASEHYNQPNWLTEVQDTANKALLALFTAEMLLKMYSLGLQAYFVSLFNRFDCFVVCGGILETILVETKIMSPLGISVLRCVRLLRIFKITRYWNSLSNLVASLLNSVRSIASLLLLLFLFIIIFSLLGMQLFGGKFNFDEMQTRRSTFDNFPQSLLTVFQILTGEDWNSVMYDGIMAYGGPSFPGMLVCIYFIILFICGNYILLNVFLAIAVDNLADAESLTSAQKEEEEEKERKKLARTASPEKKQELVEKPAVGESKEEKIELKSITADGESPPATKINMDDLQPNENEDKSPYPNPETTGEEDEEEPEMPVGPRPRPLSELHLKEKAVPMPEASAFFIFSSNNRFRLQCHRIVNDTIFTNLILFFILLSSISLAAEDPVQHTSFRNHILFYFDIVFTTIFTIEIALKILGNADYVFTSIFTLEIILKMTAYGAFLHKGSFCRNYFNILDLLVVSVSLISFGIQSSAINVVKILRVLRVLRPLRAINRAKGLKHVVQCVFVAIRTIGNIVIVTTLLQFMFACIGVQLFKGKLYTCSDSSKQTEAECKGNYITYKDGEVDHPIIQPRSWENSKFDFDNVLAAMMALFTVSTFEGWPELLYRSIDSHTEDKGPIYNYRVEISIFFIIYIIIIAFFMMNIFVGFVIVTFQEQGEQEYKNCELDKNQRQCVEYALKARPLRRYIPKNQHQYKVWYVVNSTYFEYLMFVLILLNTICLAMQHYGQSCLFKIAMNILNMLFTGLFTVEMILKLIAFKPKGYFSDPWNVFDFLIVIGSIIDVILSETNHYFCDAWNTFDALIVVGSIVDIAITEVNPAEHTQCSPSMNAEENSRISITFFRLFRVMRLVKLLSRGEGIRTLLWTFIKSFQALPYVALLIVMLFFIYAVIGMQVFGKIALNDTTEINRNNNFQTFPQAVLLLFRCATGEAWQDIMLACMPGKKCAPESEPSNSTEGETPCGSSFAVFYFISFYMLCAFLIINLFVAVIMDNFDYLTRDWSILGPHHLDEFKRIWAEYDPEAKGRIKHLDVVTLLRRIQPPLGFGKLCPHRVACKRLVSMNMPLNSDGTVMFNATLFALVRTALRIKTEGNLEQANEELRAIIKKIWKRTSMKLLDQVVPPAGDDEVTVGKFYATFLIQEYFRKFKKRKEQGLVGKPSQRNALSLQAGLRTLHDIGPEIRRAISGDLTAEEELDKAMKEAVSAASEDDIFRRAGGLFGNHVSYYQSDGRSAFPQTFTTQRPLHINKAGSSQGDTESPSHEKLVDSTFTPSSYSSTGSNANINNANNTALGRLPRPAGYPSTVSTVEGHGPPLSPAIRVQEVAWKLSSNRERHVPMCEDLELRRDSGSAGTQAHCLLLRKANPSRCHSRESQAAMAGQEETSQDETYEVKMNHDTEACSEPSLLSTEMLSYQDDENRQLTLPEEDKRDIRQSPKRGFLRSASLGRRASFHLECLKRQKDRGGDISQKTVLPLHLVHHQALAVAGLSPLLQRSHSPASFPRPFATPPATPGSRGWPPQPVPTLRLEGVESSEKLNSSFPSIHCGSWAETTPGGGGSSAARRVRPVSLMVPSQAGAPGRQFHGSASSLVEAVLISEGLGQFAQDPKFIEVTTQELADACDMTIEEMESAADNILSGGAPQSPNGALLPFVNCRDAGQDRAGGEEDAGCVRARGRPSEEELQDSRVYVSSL
Sequence of Cytochrome P450 3A4 (P08684 whole entry): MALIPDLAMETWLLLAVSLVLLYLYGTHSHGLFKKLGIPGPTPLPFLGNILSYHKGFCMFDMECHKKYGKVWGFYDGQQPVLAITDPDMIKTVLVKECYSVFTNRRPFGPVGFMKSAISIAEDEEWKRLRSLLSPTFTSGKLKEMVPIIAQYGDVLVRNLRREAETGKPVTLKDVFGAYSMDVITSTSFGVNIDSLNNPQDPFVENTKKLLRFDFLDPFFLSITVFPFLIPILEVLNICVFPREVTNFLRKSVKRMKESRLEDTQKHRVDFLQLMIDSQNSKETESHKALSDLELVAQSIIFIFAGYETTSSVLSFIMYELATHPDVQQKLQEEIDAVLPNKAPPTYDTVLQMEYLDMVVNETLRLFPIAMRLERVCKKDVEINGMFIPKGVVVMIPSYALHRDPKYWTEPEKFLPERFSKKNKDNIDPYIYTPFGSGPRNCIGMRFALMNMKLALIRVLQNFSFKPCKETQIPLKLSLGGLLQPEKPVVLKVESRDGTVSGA

EC50 [1]: 0.025 µM | EC50 [2]: 0.027 µM | EC50 [3]: 0.012 µM | EC50 [4]: 0.003 µM | remaining at 0.5 h, 1 µM [5]: 56% | remaining at 0.5 h, 1 µM [6]: 75% | remaining at 0.5 h, 1 µM [7]: 63% | solubility [8]: 170 µM (≈ 72.6 µg/mL) | solubility [9]: 5 µM (≈ 2.14 µg/mL) | logD [10]: 2.42 | IC50 (Cytochrome P450 2D6): 9.4 µM | IC50 (Cytochrome P450 3A4): 15 µM | Papp at 3 h, 5 µM [13]: 28 ×10⁻⁶ cm/s | clearance [14]: 13 mL/min/kg | CL free [15]: 1000 mL/min/kg | half-life [16]: 54 min | bioavailability [17]: 56% | fraction unbound [18]: 0.013 | Activity [19]: Active | concentration at 2.5 h [24]: 11500 nM | concentration at 2.5 h [25]: 274 nM | concentration at 2.5 h [26]: 44 nM | Cp(f) [27]: 149 nM
SMILES: Cc1nccn1-c1ccc(-c2cn(CC(=O)Nc3cccc(Cl)c3Cl)nn2)cc1
IC50 [11]: 21 µM | IC50 [12]: 21 µM | Activity (Mus musculus [20]): Dose-dependent effect | Activity (Mus musculus [21]): 89% | Activity (Mus musculus [22]): 79% | Activity (Mus musculus [23]): 49%
